Measurements pooled from the literature.
Lines come from different studies, so protocols differ.
MDH2: Malate dehydrogenase, mitochondrial (MDH2, Sus scrofa, UniProt P00346)

| SMILES | target | effect on | action | method | setting | quantity | value |
| --- | --- | --- | --- | --- | --- | --- | --- |
| CC(O)CN1CCC(CC[S+]([O-])C(c2ccc(F)cc2)c2ccc(F)cc2)CC1 (centres unmarked) | Transporter (Slc6a2, Rattus norvegicus, UniProt Q63380) | ligand displacement |  | radioligand |  | Ki | > 100000 nM |
| Cc1cc2nc3c(=O)[nH]c(=O)nc-3n(C[C@H](O)[C@H](O)[C@H](O)COP(=O)(O)OP(=O)(O)OC[C@H]3O[C@@H](n4cnc5c(N)ncnc54)[C@H](O)[C@@H]3O)c2cc1C | Protein argonaute-2 (AGO2, Homo sapiens, UniProt Q9UKV8) | binding |  |  | lysate | Kd | 21 nM |
| O=S(=O)(Nc1ccc(-c2nc3cc(NS(=O)(=O)c4ccccc4)ccc3o2)cc1)c1ccccc1 | MDH2 | enzyme activity | inhibitor |  |  | IC50 | > 62500 nM |
| Cc1ncsc1-c1ccc(CNC(=O)[C@@H]2C[C@@H](O)CN2C(=O)[C@@H](NC(=O)CCCCCCCCCC(=O)N2CCN(CC[C@H](NC(=O)C3(N)CCN(c4ncnc5[nH]ccc45)CC3)c3ccc(Cl)cc3)CC2)C(C)(C)C)cc1 | RAC-alpha serine/threonine-protein kinase (AKT1, Homo sapiens, UniProt P31749) | binding |  | competition with immobilised ligand |  | Kd | 10 nM |
| CC(C)(C)n1nc(-c2cnc3cc(OC4CC4)ccc3c2)c(C(N)=O)c1N | Calcium/calmodulin-dependent protein kinase kinase 2 (CAMKK2, Homo sapiens, UniProt Q96RR4) | cell-free assay |  |  |  | IC50 | > 10000 nM |
| CC(C)C[C@H](NC(=O)[C@@H](N)CCCNC(=N)N)C(=O)N[C@@H](Cc1ccc(O)cc1)C(=O)N[C@@H](Cc1ccc(O)cc1)C(=O)N[C@@H](Cc1ccccc1)C(=O)N[C@@H](Cc1c[nH]c2ccccc12)C(=O)N[C@@H](CC(=O)O)C(=O)O | DNA dC->dU-editing enzyme APOBEC-3G (APOBEC3G, Homo sapiens, UniProt Q9HC16) | enzyme activity | inhibitor |  |  | Ki | ~650 nM |
| CCCN1CCN(c2ccc(-c3cncc(Cl)c3N3CCC4(CCNC4=O)CC3)cc2)CC1 | Cyclin-dependent kinase 1 (CDK1, Homo sapiens, UniProt P06493) | cell-free assay |  |  | lysate | Kd | 18900 nM |
| CNC(=O)c1cc2c(Oc3ccc(NC(=O)C4(C(=O)Nc5ccc(F)cc5)CC4)cc3)ccnc2cc1OC | Tyrosine-protein kinase Mer (MERTK, Homo sapiens, UniProt Q12866) | enzyme activity | inhibitor | radiometric |  | IC50 | 0.9 nM |
| CC(=O)N[C@@H](CCCNC(=N)N)C(=O)NCC(=O)NCC(=O)N1CCC[C@H]1B(O)O | Dipeptidyl peptidase 4 (DPP4, Homo sapiens, UniProt P27487) | enzyme activity | inhibitor | fluorescence |  | Ki | 322 nM |
| Cc1cnc(-c2ccc(-c3ccc(NC(=O)Nc4c(F)cc(F)cc4F)cc3F)c3c2C(=O)NC3)[nH]1 | NT-3 growth factor receptor (NTRK3, Homo sapiens, UniProt Q16288) | binding |  | competition with immobilised ligand |  | Kd | 0.9 nM |
| COc1ccc(S(=O)(=O)Nc2ccc3oc(-c4ccc(NS(=O)(=O)c5cc(Br)ccc5OC)cc4)nc3c2)cc1 | MDH2 | enzyme activity | inhibitor |  |  | IC50 | > 62500 nM |
| [O-][n+]1cccc(CCOc2ccc(Cl)c3ccccc23)c1 | G-protein coupled receptor 84 (Gpr84, Mus musculus, UniProt Q8CIM5) | cAMP | agonist |  |  | EC50 | 11 nM |
| O=C(Nc1ccc(Sc2nc3ccccc3s2)cc1)c1cccc(Br)c1O | MDH2 | enzyme activity | inhibitor |  |  | IC50 | > 62500 nM |
| CCCCCCCCCCCCCCCC(=O)OC[C@H](COP(=O)(O)OC1[C@H](O)[C@H](O)C(OP(=O)(O)O)[C@H](O)[C@H]1O)OC(=O)CCCCCCCCCCCCCCC (some centres unmarked) | Proto-oncogene tyrosine-protein kinase Src (SRC, Homo sapiens, UniProt P12931) | binding |  | fluorescence |  | Kd | 25700 nM |
